The target of series [1] is T1, Prostaglandin D2 receptor 2 (Homo sapiens, UniProt Q9Y5Y4).
T1 sequence (Q9Y5Y4 whole entry): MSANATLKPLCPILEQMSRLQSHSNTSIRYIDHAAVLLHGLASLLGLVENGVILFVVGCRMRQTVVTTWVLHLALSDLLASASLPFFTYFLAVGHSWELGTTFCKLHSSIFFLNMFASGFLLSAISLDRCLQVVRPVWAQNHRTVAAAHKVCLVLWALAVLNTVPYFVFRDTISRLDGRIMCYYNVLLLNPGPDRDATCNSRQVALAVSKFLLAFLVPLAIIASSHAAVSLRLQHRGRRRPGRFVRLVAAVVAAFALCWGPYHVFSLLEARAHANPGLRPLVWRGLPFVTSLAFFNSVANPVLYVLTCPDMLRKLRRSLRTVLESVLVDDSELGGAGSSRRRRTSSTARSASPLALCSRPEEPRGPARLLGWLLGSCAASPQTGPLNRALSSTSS
Description: Displacement of [3H]PGD2 from human CRTH2 receptor expressed in CHO cells. The format is cell-based. In outline:
(§1)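 Scintillation proximity competition assay: 2–5 µg human or mouse CRTH2 membranes (nitrogen-cavitation, differential centrifugation) with WGA-SPA beads and 1.5 nM [3H]PGD2 in 10 mM HEPES/KOH pH 7.4, 10 mM MnCl2, protease inhibitors, 1% Me2SO, 90 min shaking at room temperature. Nonspecific binding with 1 µM PGD2. Ki by Cheng–Prusoff, mean of ≥3 independent experiments.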
(Loss of bound radioactivity is the signal in a displacement assay; it reports binding, not function.)

Series [2] is described as follows: Intrinsic clearance per mg of protein in human liver microsomes at 3 uM. Type of series: ADME, Microsome. In outline: (§2)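 Rat or human liver microsomes (0.5 mg/mL final) in 0.1 M phosphate pH 7.4 with 3 µM compound (1% DMSO), preincubated at 37 °C, started with 1 mM NADPH. Quenched with cold acetonitrile at 0, 15, 30, 45 min; LC/MS-MS of compound disappearance gives intrinsic clearance.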
For orientation: Liver microsomes are a subcellular fraction often used to study metabolism.

The nature of series [3]: Intrinsic clearance per mg of protein in rat liver microsomes at 3 uM. The format is ADME, Microsome. The gist of the method:
as §2

The nature of series [4]: Apparent permeability across human Caco-2 cell membrane at 10 uM. Type of series: ADME, cell-based. In outline:
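Caco-2 monolayers grown 21 days on Transwell filters; TEER above 800 ohm·cm² required. 10 µM test compound in HBSS added apically (A to B) or basolaterally (B to A), 2 h at 37 °C. Both compartments sampled, analysed by LC/MS-MS.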
(Caco-2 cells form a polarised layer with tight junctions and transporters.)

Series [5] concerns the target T2, Prostaglandin D2 receptor 2 (Mus musculus, UniProt Q9Z2J6).
T2 sequence (Q9Z2J6 whole entry): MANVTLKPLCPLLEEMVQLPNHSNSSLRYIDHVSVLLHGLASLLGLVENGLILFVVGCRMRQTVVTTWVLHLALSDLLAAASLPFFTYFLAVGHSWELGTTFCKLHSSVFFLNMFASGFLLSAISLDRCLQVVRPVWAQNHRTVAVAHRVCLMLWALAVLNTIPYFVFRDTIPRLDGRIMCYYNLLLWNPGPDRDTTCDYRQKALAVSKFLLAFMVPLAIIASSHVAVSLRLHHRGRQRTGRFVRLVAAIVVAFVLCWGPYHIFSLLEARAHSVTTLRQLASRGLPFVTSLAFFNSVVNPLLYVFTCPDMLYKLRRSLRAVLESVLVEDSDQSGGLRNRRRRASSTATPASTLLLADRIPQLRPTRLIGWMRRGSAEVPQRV
Description: Displacement of [3H]PGD2 from mouse CRTH2 receptor expressed in HEK293 cells. The format is cell-based. In outline:
as §1

Series [6] has as its target T1, Prostaglandin D2 receptor 2. Description: Antagonist activity at human CRTH2 receptor expressed in CHO cell membrane by [35S]GTP-gamma-S binding assay. The format is functional, cell membranes. In outline: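 [35S]GTPγS binding at 30 °C on 10 µg human CRTH2 membranes in 20 mM HEPES/KOH pH 7.4, 10 mM MgCl2, 10 µg/mL saponin, 3 µM GDP, 150 mM NaCl, 2% Me2SO. PGD2 preincubation 10 min (antagonist mode: 80 nM PGD2), then 0.15 nM [35S]GTPγS for 30 min. Nonspecific binding with 10 µM GTPγS; stopped by centrifugation, scintillation counting.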

Another series deals with T3, Cytochrome P450 1A2 (Homo sapiens, UniProt P05177).
T3 sequence (P05177 whole entry): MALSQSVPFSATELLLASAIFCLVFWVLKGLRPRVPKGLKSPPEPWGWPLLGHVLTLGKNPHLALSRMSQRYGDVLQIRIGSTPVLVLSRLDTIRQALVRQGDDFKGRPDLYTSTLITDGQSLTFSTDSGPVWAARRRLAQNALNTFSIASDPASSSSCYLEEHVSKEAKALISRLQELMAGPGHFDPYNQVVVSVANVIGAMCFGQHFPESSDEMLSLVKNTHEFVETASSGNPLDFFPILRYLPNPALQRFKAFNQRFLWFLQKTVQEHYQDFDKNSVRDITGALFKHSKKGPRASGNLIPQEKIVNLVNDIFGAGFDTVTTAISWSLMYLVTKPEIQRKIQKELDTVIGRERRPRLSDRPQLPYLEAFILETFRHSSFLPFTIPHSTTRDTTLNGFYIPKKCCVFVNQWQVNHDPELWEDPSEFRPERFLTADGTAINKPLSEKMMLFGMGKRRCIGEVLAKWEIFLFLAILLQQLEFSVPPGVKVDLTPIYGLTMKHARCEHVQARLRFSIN
Description: Inhibition of human recombinant CYP1A2. The format is ADME. The gist of the method:
(§3)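 Human recombinant CYP1A2, 2C9, 2C19, 2D6 and 3A4, each turning an isoform-specific fluorogenic substrate into a fluorescent product; test compound up to 10 µM final in 1% DMSO; fluorescence read-out.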

The target in a further series is Cytochrome P450 2C19 (Homo sapiens, UniProt P33261). Description: Inhibition of human recombinant CYP2C19. The format is ADME. The gist of the method:
as §3

In the next series the target is Cytochrome P450 2C9 (Homo sapiens, UniProt P11712). Description: Inhibition of human recombinant CYP2C9. Type of series: ADME. The gist of the method: as §3
A further series concerns the target Cytochrome P450 2D6 (Homo sapiens, UniProt P10635). Description: Inhibition of human recombinant CYP2D6. The format is ADME. In outline: as §3
Another series deals with Cytochrome P450 3A4 (Homo sapiens, UniProt P08684). Description: Inhibition of human recombinant CYP3A4. The format is ADME. In outline: as §3

Each structure is given as a SMILES string.

We go through two compounds from ChEMBL document CHEMBL1145542, “Discovery of a new class of potent, selective, and orally bioavailable CRTH2 (DP2) receptor antagonists for the treatment of allergic inflammatory diseases” (J Med Chem, 2008).

What is called Ki is the equilibrium dissociation constant of an inhibitor or competing ligand from its target. Low values mean higher affinity, high ones lower affinity. For orientation: microsomal CLint means the capacity of the preparation to metabolise the compound, expressed as a volume cleared per time. Higher therefore signals rapid turnover. As a reminder, the Papp is a coefficient for how fast a substance crosses the barrier. In general, IC50 refers to the point on the concentration scale where inhibition reaches its midpoint.

Cytochrome P450 2C19, sequence (P33261 whole entry): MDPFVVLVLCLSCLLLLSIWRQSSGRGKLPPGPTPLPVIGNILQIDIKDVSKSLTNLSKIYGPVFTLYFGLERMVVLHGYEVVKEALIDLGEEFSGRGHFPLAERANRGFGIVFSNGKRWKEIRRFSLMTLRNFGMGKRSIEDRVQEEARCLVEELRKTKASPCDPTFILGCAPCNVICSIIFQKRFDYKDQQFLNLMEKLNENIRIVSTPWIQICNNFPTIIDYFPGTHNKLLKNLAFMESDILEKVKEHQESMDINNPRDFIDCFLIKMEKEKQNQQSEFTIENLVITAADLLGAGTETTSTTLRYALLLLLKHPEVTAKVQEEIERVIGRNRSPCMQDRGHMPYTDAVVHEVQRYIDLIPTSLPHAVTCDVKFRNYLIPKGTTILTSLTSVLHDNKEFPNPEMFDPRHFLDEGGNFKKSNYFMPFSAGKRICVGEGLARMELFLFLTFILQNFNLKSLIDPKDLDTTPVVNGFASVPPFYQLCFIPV
Cytochrome P450 2C9, sequence (P11712 whole entry): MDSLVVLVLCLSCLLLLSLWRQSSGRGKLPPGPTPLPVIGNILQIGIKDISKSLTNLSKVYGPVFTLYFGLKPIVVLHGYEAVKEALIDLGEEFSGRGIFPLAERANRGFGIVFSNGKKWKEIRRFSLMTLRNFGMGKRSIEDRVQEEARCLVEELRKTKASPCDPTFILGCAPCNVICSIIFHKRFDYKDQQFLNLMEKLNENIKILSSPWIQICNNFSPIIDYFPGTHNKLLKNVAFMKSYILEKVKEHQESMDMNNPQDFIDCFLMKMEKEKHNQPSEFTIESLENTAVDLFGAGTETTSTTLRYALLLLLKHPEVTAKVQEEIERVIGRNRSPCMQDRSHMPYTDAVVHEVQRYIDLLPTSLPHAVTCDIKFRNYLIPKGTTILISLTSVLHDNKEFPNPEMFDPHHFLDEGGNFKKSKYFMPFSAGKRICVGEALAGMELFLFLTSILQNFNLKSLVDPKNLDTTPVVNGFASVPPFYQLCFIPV
Cytochrome P450 2D6, sequence (P10635 whole entry): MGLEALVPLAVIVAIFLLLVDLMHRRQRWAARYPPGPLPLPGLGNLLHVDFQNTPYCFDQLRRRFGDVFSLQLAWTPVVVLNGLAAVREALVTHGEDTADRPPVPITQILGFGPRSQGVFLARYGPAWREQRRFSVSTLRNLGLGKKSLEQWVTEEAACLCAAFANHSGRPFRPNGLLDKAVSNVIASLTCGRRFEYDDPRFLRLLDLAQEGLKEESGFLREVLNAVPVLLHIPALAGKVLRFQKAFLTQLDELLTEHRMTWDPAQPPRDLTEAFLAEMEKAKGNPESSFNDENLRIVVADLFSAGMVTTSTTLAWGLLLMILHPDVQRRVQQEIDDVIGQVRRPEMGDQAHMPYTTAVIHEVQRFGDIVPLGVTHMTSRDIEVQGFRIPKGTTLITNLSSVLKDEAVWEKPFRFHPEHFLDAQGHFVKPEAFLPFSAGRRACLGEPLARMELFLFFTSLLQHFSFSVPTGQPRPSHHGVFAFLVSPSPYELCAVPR
Cytochrome P450 3A4, sequence (P08684 whole entry): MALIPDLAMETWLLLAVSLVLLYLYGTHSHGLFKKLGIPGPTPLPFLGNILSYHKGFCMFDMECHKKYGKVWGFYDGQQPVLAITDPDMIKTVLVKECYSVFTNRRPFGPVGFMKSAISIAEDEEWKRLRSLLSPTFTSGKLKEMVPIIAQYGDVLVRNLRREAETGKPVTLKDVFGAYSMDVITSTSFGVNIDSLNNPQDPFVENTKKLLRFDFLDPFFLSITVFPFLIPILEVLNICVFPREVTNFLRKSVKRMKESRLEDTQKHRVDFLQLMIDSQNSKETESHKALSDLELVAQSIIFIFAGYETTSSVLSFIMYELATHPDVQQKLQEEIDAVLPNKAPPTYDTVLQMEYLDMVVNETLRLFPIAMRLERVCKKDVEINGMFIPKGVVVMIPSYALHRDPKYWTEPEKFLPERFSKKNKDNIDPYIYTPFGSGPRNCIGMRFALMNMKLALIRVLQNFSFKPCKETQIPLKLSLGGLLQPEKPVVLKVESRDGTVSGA

In series [1], `COc1cccc(CN2C(=O)C[C@]3(C2=O)C(=O)N(CC(=O)O)c2ccc(Cl)cc23)c1` gave a Ki of 0.072 µM. In addition, the intrinsic metabolic clearance (microsomal CLint) at 3 µM was 9 µL/min/mg in series [2] and 68 µL/min/mg in series [3]. The Papp at 10 µM in series [4] was 0.8 ×10⁻⁶ cm/s.

Turning to `O=C(O)CN1C(=O)C2(CC(=O)N(Cc3ccccc3)C2=O)c2cc(Cl)ccc21` (centres undefined), the results for the Ki in series [1] and in series [5] were 0.196 µM and 0.15 µM, respectively. For the same compound, the IC50 is 0.418 µM in [6]; greater than 10 µM on Cytochrome P450 1A2; greater than 10 µM on Cytochrome P450 2C19; greater than 10 µM at Cytochrome P450 2C9; greater than 10 µM at Cytochrome P450 2D6; greater than 10 µM at Cytochrome P450 3A4. The same compound returned a microsomal CLint at 3 µM in series [3] of 9 µL/min/mg. In series [4], the Papp at 10 µM amounted to 3 ×10⁻⁶ cm/s.
